Calls of active or inactive are those of the source. No cut-off for these calls is given here.

For assay [1], the system named is CCRF-CEM. The experiment in a line: Cytotoxicity against human taxol-resistant CCRF-CEM cells after 72 hrs by XTT assay. It is filed as functional, cell-based. Put shortly:
(§1)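 CCRF-CEM and its Taxol- and vinblastine-resistant sublines were incubated 72 h, then given phenazine methosulfate-XTT for 6 h at 37 °C. Absorbance was read at 450 and 630 nm. IC50 came from median-effect analysis of dose-effect data at six or seven concentrations.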

Assay [2] deals with CCRF-CEM. Nature of the assay: Cytotoxicity against human vinblastine-resistant CCRF-CEM cells after 72 hrs by XTT assay. In kind it is functional, cell-based. Put shortly: as §1
For assay [3], the system named is CCRF-CEM. Nature of the assay: Ratio of IC50 for human vinblastine-resistant CCRF-CEM cells to IC50 for human CCRF-CEM cells. In kind it is functional.
For assay [4], the system named is MX1. The experiment in a line: Cytotoxicity against human MX1 cells after 72 hrs by SRB assay. The following applies: MX1, 72 h. In kind it is functional, cell-based. Put shortly: (§2)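 MX-1 and HCT-116 solid tumor cells were exposed 72 h, with growth read by SRB staining on a microplate spectrophotometer. IC50 came from median-effect analysis of dose-effect data at six or seven concentrations.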

The subject of assay [5] is HCT-116. Nature of the assay: Cytotoxicity against human HCT116 cells after 72 hrs by SRB assay. In kind it is functional, cell-based. As to conditions: HCT-116, 72 h. Put shortly: as §2
Assay [6] concerns CCRF-CEM. The experiment in a line: Ratio of IC50 for human taxol-resistant CCRF-CEM cells to IC50 for human CCRF-CEM cells. In kind it is functional.
Assay [7] has as its system CCRF-CEM. Nature of the assay: Cytotoxicity against human CCRF-CEM cells after 72 hrs by XTT assay. In kind it is functional, cell-based. The method in brief:
as §1

Assay [8] concerns PC-3. The experiment in a line: Cytotoxicity against human PC3 cells after 72 hrs by Alamar blue assay. It is filed as functional, cell-based. The following applies: PC-3, 72 h. The method in brief:
(§3)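 H1299 and PC3 cells were exposed 72 h, then given Alamar blue for 6 h at 37 °C. Absorbance was read at 570 and 600 nm. IC50 came from median-effect analysis of dose-effect data at six or seven concentrations.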

The test system of assay [9] is Nucleic Acid. The experiment in a line: Induction of pEGFP-N1 plasmid DNA interstrand cross-linking at 1 to 20 uM by alkaline agarose gel shift assay. In kind it is nucleic-acid assay. The method in brief:
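pEGFP-N1 plasmid DNA (1500 ng) was incubated with compound (1, 10, 20 μM) in 3 mM NaCl/1 mM sodium phosphate pH 7.4/1 mM EDTA for 2 h at 37 °C. It was then BamHI-linearized, ethanol-precipitated and denatured in 0.5 N NaOH-10 mM EDTA. Samples were run on a 0.8% alkaline agarose gel at 4 °C, 18 V for 22 h, stained with ethidium bromide.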

Assay [10] in a line: Cytotoxicity against human H1299 cells after 72 hrs by Alamar blue assay. It is filed as functional, cell-based. The following applies: NCI-H1299, 72 h. Put shortly: as §3
For assay [11], the system named is Nucleic Acid. Nature of the assay: Induction of pEGFP-N1 plasmid DNA interstrand cross-linking at 1 to 5 uM by alkaline agarose gel shift assay. It is filed as nucleic-acid assay.

On to `O=C(Nc1ccc(N(CCCl)CCCl)cc1)Nc1ccc2ncnc(Nc3ccc(Cl)c(Cl)c3)c2c1`, for which the 50% inhibitory concentration (IC50) in assay [1] amounted to 5.61 µM; in [2], 6.75 µM; in [4], 6.45 µM; in assay [5], 2.79 µM; in assay [7], 2.6 µM. In addition, the “Ratio IC50” value in [3] came to 2.6; in [6] it was 2.16.
With `O=C(Nc1ccc(N(CCCl)CCCl)cc1)Nc1ccc2ncnc(Nc3ccc(Br)cc3)c2c1`, the IC50 worked out at 8.79 µM in assay [1]; 7.88 µM in assay [2]; 6.71 µM in [4]; 7.79 µM in assay [5]; 4.64 µM in assay [7]. The “Ratio IC50” value in assay [3] is 1.7; in assay [6] it was 1.89.
Take `C#Cc1cccc(Nc2ncnc3ccc(NC(=O)Nc4ccc(N(CCCl)CCCl)cc4)cc23)c1`: the IC50 stood at 2.29 µM in [1]; 2.33 µM in assay [2]; 6.27 µM in assay [4]; 3.47 µM in assay [5]; 0.5 µM in assay [7]. Moreover, the figures for the “Ratio IC50” value in assay [3] and in assay [6] were 4.66 and 4.58, respectively.
`O=C(Nc1ccc(N(CCCl)CCCl)cc1)Nc1ccc2ncnc(Nc3ccc(Oc4ccccc4)cc3)c2c1`: the IC50 in assay [1] worked out at 7.99 µM; in assay [2], 10.9 µM; in assay [4], 8.47 µM; in assay [5], 12.4 µM; in assay [7], 4.77 µM. Further, the “Ratio IC50” value in assay [3] stood at 2.28; in assay [6], 1.67.
Turning to `O=C(Nc1ccc(N(CCCl)CCCl)cc1)Nc1ccc2ncnc(Nc3cccc(C(F)(F)F)c3)c2c1`, the IC50 in assay [1] came to 4.57 µM; in assay [2], 4.68 µM; in assay [4] it was 5.3 µM; in assay [5], 5.97 µM; in assay [7] it was 3.97 µM. The “Ratio IC50” value in assay [3] was 1.17; in assay [6], 1.15.
With `COc1ccc(Nc2ncnc3ccc(NC(=O)Nc4ccc(N(CCCl)CCCl)cc4)cc23)cc1Cl`, the IC50 came to 3.34 µM in assay [1]; 3.75 µM in [2]; 8.02 µM in [8]; 5.51 µM in [4]; 5.27 µM in [5]; 6.94 µM in [10]. The IC50 in assay [7] worked out at 0.8 µM. Besides, the results for the “Ratio IC50” value in assay [3] and in assay [6] were 4.68 and 4.17, respectively. The outcome in assay [9] was Active.
As to `O=C(Nc1ccc(N(CCCl)CCCl)cc1)Nc1ccc2ncnc(Nc3ccc(F)c(Br)c3)c2c1`, the IC50 in assay [1] was found to be 4.4 µM; in assay [2], 4.74 µM; in [4], 7.1 µM; in assay [5], 5.99 µM; in assay [7], 2.68 µM. Further, the entries for the “Ratio IC50” value in assay [3] and in assay [6] were 1.77 and 1.64, respectively.
Turning to `O=C(Nc1ccc(N(CCCl)CCCl)cc1)Nc1ccc2ncnc(Nc3ccc(F)cc3)c2c1`, the IC50 came out at 3.16 µM in assay [1]; 1.24 µM in assay [2]; 8.24 µM in assay [8]; 3.43 µM in assay [4]; 3.18 µM in assay [5]; 11.6 µM in assay [10]. In [7], the half-maximal inhibitory concentration (IC50) is 0.74 µM. The “Ratio IC50” value is on record as 1.67 in assay [3] and 4.27 in assay [6]. For the same compound, the outcome in assay [9] was Active.
Turning to `COc1cc(Nc2ncnc3ccc(NC(=O)Nc4ccc(N(CCCl)CCCl)cc4)cc23)cc(OC)c1OC`, the IC50 in assay [1] was 12.3 µM; in assay [2], 24.5 µM; in assay [8] it was 11 µM; in [4] it was 4.02 µM; in [5], 2.24 µM; in assay [10] it was 10.3 µM. This compound also came in with a half-inhibitory concentration (IC50) in assay [7] of 0.38 µM. For the same compound, the “Ratio IC50” value in assay [3] was determined as 64.5; in assay [6], 32.42.
On to `O=C(Nc1ccc(N(CCCl)CCCl)cc1)Nc1ccc2ncnc(Nc3ccc(Cl)c(C(F)(F)F)c3)c2c1`, for which the 50% inhibitory concentration (IC50) in assay [1] was found to be 5.36 µM; in [2] it was 5.28 µM; in assay [4], 7.44 µM; in assay [5], 5.34 µM; in assay [7], 4.77 µM. For the same compound, the “Ratio IC50” value in assay [3] was determined as 1.11; in [6] it was 1.12.
Turning to `O=C(Nc1ccc(N(CCCl)CCCl)cc1)Nc1ccc2ncnc(Nc3cccc(F)c3)c2c1`, the IC50 in assay [1] stood at 3.46 µM; in assay [2], 4.28 µM; in [4] it was 10.1 µM; in assay [5], 9.62 µM; in assay [7] it was 2.51 µM. Moreover, the “Ratio IC50” value was 1.7 in [3] and 1.38 in assay [6].
Take `CC(=O)O[C@H]1C(=O)[C@@]2(C)[C@H]([C@H](OC(=O)c3ccccc3)[C@]3(O)C[C@H](OC(=O)[C@H](O)[C@@H](NC(=O)c4ccccc4)c4ccccc4)C(C)=C1C3(C)C)[C@]1(OC(C)=O)CO[C@@H]1C[C@@H]2O` [PACLITAXEL]: the “Ratio IC50” value amounted to 423 in [3] and 143 in [6].
Take `CC[C@]1(O)C[C@@H]2CN(CCc3c([nH]c4ccccc34)[C@@](C(=O)OC)(c3cc4c(cc3OC)N(C)[C@H]3[C@@](O)(C(=O)OC)[C@H](OC(C)=O)[C@]5(CC)C=CCN6CC[C@]43[C@@H]65)C2)C1` [VINBLASTINE]: the figures for the “Ratio IC50” value in assay [3] and in assay [6] were 679.5 and 106.2, respectively.
As to `O=C(Nc1ccc(N(CCCl)CCCl)cc1)Nc1ccc2ncnc(Nc3ccc(OCc4ccccn4)c(Cl)c3)c2c1`, the IC50 is 4.58 µM in assay [1]; 2.65 µM in assay [2]; 4.62 µM in [4]; 2.22 µM in assay [5]; 1.41 µM in [7]. The entries for the “Ratio IC50” value in [3] and in assay [6] were 1.88 and 3.24, respectively.
As to `COc1cccc(Nc2ncnc3ccc(NC(=O)Nc4ccc(N(CCCl)CCCl)cc4)cc23)c1`, the IC50 in [1] was found to be 3.58 µM; in assay [2], 3.38 µM; in [8], 9.44 µM; in assay [4], 2.59 µM; in [5] it was 2.44 µM; in [10], 8.79 µM. The compound further returned an IC50 in [7] of 1.32 µM. Further, the “Ratio IC50” value is listed as 2.56 in [3] and 2.71 in assay [6].
For `N[C@@H](Cc1ccc(N(CCCl)CCCl)cc1)C(=O)O`, the outcome in assay [11] was Active.
Take `O=C(Nc1ccc(N(CCCl)CCCl)cc1)Nc1ccc2ncnc(Nc3cccc(Br)c3)c2c1`: the half-inhibitory concentration (IC50) in assay [1] was 4.58 µM; in [2] it was 2.62 µM; in [8], 10.1 µM; in [4], 6.92 µM; in assay [5], 2.17 µM; in [10], 8.04 µM. Moreover, inhibition in [7] was half-maximal at 0.95 µM (IC50). The “Ratio IC50” value amounted to 2.76 in [3] and 4.82 in [6].
